This note sets out measurements from ChEMBL document CHEMBL1123440, “Mitomycin C analogues with increased metal complexing ability” (J Med Chem, 1986).

For data set [1], the system named is P388. Put plainly: (§1) Antitumor activity against P-388 leukemia in mice, activity is expressed as maximum effect (% T/C) = MST(median survival time) treated/ MST control in the presence of compound only. It is filed as functional, Mus musculus. In outline:
(§2)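 P388 ascites, 10⁶ cells implanted ip in female CDF1 mice. Six mice per dose of analogue, with 10 saline-injected controls. Each test group carried its own mitomycin C positive control, six mice per dose. Read-out is median survival time (MST). %T/C = MST treated/MST control × 100, taken at the optimal dose. MED is the dose giving %T/C 125. 30-day survivors were counted.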

The nature of data set [2]: Partition coefficient (logP). It is filed as physicochemical. As to conditions: octanol/water. Summed up:
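Shake-flask distribution between n-octanol and water containing phosphate buffer at pH 7.4, run by the Hansch method.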

In data set [3] the test system is P388. Put plainly: Antitumor activity against P-388 leukemia in mice, activity is expressed as maximum effect (% T/C) = MST(median survival time) treated/ MST control in the present of Mitomycin C. Type of data set: functional, Mus musculus. Summed up:
as §2

The nature of data set [4]: Ratio value, Optimal dose / Minimum effective dose. It is filed as functional. In outline:
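Therapeutic ratio from the P388 ip survival test in female CDF1 mice (10⁶ ascites cells). Calculated as optimal dose divided by minimum effective dose. The minimum effective dose is the dose giving %T/C 125.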

Data set [5] relates to P388. Put plainly: Antitumor activity against P-388 leukemia in mice, activity is expressed as Minimum effective dose. Type of data set: functional. Particulars: Mus musculus, read-out: MED. Summed up:
as §2

The subject of data set [6] is P388. Put plainly: Antitumor activity against P-388 leukemia in mice, activity is expressed as Optimal dose. Type of data set: functional, Mus musculus. In outline:
as §2

Data set [7] is filed under the species Mus musculus. Description: Compound was tested for antitumor activity against P-388 leukemia in mice, activity is expressed as Optimal dose; 3.2-4.8. It is filed as functional.
The species entered for data set [8] is Mus musculus. Description: Compound was tested for antitumor activity against P-388 leukemia in mice, activity is expressed as maximum effect (% T/C) = MST(median survival time) treated/ MST control in the presence of compound only; 132->344. It is filed as functional. Summed up:
as §2

For data set [9], the species on record is Mus musculus. The description is as §1. It is filed as functional. In outline: as §2
For data set [10], the species on record is Mus musculus. Put plainly: Compound was tested for antitumor activity against P-388 leukemia in mice, activity is expressed as maximum effect (% T/C) = MST(median survival time) treated/ MST control in the pr. It is filed as functional. In outline:
as §2

One may read the T/C as the ratio of treated to control. What is called logP is a log measure of how a compound divides between an organic and an aqueous phase. On to `CO[C@@]12C(COC(N)=O)C3=C(C(=O)C(C)=C(NCCNCCN)C3=O)N1CC1NC12` (stereo partly drawn), for which the T/C in the data set on P388 [1] is 100%; in the data set with P388 [3], 178%. In data set [2], this compound came in with a logP of -1.14.
For `CO[C@@]12C(COC(N)=O)C3=C(C(=O)C(C)=C(N(C)CCc4ccccn4)C3=O)N1CC1NC12` (stereo partly drawn), in data set [4], the Ratio was more than 64. Further, the T/C with P388 [1] is listed as 300%; in the data set on P388 [3], 319%. Moreover, in data set [2], the logP stood at 0.37. For the same compound, in the data set with P388 [5], the minimal effective dose was less than 0.2 mg/kg. Further, in the data set on P388 [6], the OD worked out at 12.8 mg/kg.
Consider `CO[C@@]12C(COC(N)=O)C3=C(C(=O)C(C)=C(NCC(O)CO)C3=O)N1CC1NC12` (stereo partly drawn), for which the Ratio in data set [4] amounted to 4. The results for the T/C in the data set with P388 [1] and in the data set with P388 [3] were 175% and 205%, respectively. Further, in the data set with P388 [5], the minimal effective dose came to 6.4 mg/kg. The compound also had an OD with P388 [6] of 25.6 mg/kg.
As to `CO[C@@]12C(COC(N)=O)C3=C(C(=O)C(C)=C(NCc4ccccn4)C3=O)N1CC1NC12` (stereo partly drawn), the Ratio in [4] is 16. Also, the figures for the T/C in the data set on P388 [1] and in the data set on P388 [3] were 233% and 272%, respectively. Also, the logP in data set [2] is -0.09. In addition, the minimal effective dose with P388 [5] is 1.6 mg/kg. In the data set on P388 [6], this compound had an OD of 25.6 mg/kg.
For the compound `CO[C@@]12C(COC(N)=O)C3=C(C(=O)C(C)=C(NCCCN)C3=O)N1CC1NC12` (stereo partly drawn), the Ratio in [4] was found to be 4. The T/C with P388 [1] is recorded as 147%; with P388 [3], 279%. In data set [2], the lipophilicity (logP) was -1.3. Also, the minimal effective dose in the data set with P388 [5] was determined as 6.4 mg/kg. The compound also showed an OD in the data set with P388 [6] of 25.6 mg/kg.
In the case of `CO[C@@]12C(COC(N)=O)C3=C(C(=O)C(C)=C(NC(C)C(=O)O)C3=O)N1CC1NC12` (stereo partly drawn), the T/C is 109% in the data set with P388 [1] and 132% in the data set with P388 [3]. Further, the OD in the data set on P388 [6] came to 12.8 mg/kg.
Take `CO[C@@]12[C@H](COC(N)=O)C3=C(C(=O)C(C)=C(N)C3=O)N1C[C@@H]1N[C@@H]12` [MITOMYCIN]: the Ratio in data set [4] is 24. Also, in the data set on P388 [5], the minimal effective dose turned out to be 0.2 mg/kg. Further, the OD in the data set listed under Mus musculus [7] is 3.2 mg/kg. Besides, in the data set listed under Mus musculus [8], the T/C is reported as 132%.
For the compound `CO[C@@]12C(COC(N)=O)C3=C(C(=O)C(C)=C(NCCc4ccncc4)C3=O)N1CC1NC12` (stereo partly drawn), in [4], the Ratio worked out at 8. Besides, the logP in [2] was determined as 0.31. In addition, the minimal effective dose in the data set with P388 [5] is 3.2 mg/kg. The results for the T/C in the data set filed under Mus musculus [9] and with P388 [3] were 167% and 233%, respectively. Moreover, the OD in the data set on P388 [6] came out at 25.6 mg/kg.
With `CO[C@@]12C(COC(N)=O)C3=C(C(=O)C(C)=C(NCCc4c[nH]cn4)C3=O)N1CC1NC12` (stereo partly drawn), the Ratio in data set [4] stood at 16. The T/C in the data set with P388 [1] was 163%; in the data set on P388 [3], 213%. The same compound registered a logP in data set [2] of -0.19. Further, the minimal effective dose in the data set with P388 [5] was 1.6 mg/kg. The same compound displayed an OD in the data set with P388 [6] of 25.6 mg/kg.
Turning to `CO[C@@]12C(COC(N)=O)C3=C(C(=O)C(C)=C(NCCNc4ccc([N+](=O)[O-])cn4)C3=O)N1CC1NC12` (stereo partly drawn), the Ratio in data set [4] turned out to be 8. Also, the T/C stood at 144% with P388 [1] and 250% in the data set on P388 [3]. In data set [2], this compound gave a lipophilicity (logP) of 0.77. Further, the minimal effective dose in the data set with P388 [5] is 2.6 mg/kg. In the data set on P388 [6], the OD turned out to be 12.8 mg/kg.
As to `CO[C@@]12C(COC(N)=O)C3=C(C(=O)C(C)=C(NCCc4ccco4)C3=O)N1CC1NC12` (stereo partly drawn), the Ratio in data set [4] was 16. The T/C with P388 [1] is 328%; in the data set on P388 [3] it was 156%. For the same compound, the minimal effective dose with P388 [5] turned out to be 1.6 mg/kg. Also, in the data set with P388 [6], the OD is 25.6 mg/kg.
In the same order, the values of `CO[C@@]12C(COC(N)=O)C3=C(C(=O)C(C)=C(N(CCN)CCN)C3=O)N1CC1NC12` (stereo partly drawn) are 8, 129%, 276%, 3.2 mg/kg and 25.6 mg/kg.
For the compound `CO[C@@]12C(COC(N)=O)C3=C(C(=O)C(C)=C(NCCC(=O)O)C3=O)N1CC1NC12` (stereo partly drawn), the T/C in the data set on P388 [1] is reported as 133%; with P388 [3] it was 194%. Besides, the minimal effective dose in the data set on P388 [5] is 25.6 mg/kg. This compound had an OD with P388 [6] of 25.6 mg/kg.
Take `CO[C@@]12C(COC(N)=O)C3=C(C(=O)C(C)=C(NCCNCCO)C3=O)N1CC1NC12` (stereo partly drawn): the Ratio in [4] amounted to 1. In addition, the T/C amounted to 133% in the data set on P388 [1] and 156% in the data set on P388 [3]. The same compound displayed a logP in data set [2] of -0.57. Also, in the data set on P388 [5], the minimal effective dose came out at 12.8 mg/kg. In the data set on P388 [6], this compound came in with an OD of 12.8 mg/kg.
As to `CO[C@@]12C(COC(N)=O)C3=C(C(=O)C(C)=C(NC(CCN=C(N)N)C(=O)O)C3=O)N1CC1NC12` (stereo partly drawn), the results for the T/C in the data set on P388 [1] and in the data set on P388 [3] were 138% and 263%, respectively. Besides, in the data set on P388 [5], the minimal effective dose was determined as 6.4 mg/kg. The compound also gave an OD with P388 [6] of 25.6 mg/kg.
On to `CO[C@@]12C(COC(N)=O)C3=C(C(=O)C(C)=C(NCCc4ccccn4)C3=O)N1CC1NC12` (stereo partly drawn), for which, in [4], the Ratio amounted to 128. The T/C in the data set with P388 [1] is recorded as more than 375%; in the data set listed under Mus musculus [10], 319%. Besides, the log partition coefficient (logP) in data set [2] was -0.09. In addition, the minimal effective dose in the data set with P388 [5] came to 0.2 mg/kg. In the data set on P388 [6], this compound returned an OD of 25.6 mg/kg.
As to `COC(=O)C(CCSC)NC1=C(C)C(=O)C2=C(C1=O)C(COC(N)=O)[C@@]1(OC)C3NC3CN21` (stereo partly drawn), the T/C with P388 [1] stood at 131%; in the data set on P388 [3], 250%. Further, the minimal effective dose in the data set on P388 [5] amounted to 3.2 mg/kg. The OD with P388 [6] is 6.4 mg/kg.
In the same order, the values of `CO[C@@]12C(COC(N)=O)C3=C(C(=O)C(C)=C(NCCC(N)C(=O)O)C3=O)N1CC1NC12` (stereo partly drawn) are 139%, 206%, 6.4 mg/kg and 25.6 mg/kg.
For `CO[C@@]12C(COC(N)=O)C3=C(C(=O)C(C)=C(NCCCN(CCO)CCO)C3=O)N1CC1NC12` (stereo partly drawn), the Ratio in data set [4] stood at 1. The T/C was 137% in the data set on P388 [1] and 279% in the data set on P388 [3]. In addition, in data set [2], the logP was -0.36. In addition, in the data set on P388 [5], the minimal effective dose worked out at 25.6 mg/kg. The same compound gave an OD in the data set with P388 [6] of 25.6 mg/kg.
Regarding `CCOC(=O)C(CO)NC1=C(C)C(=O)C2=C(C1=O)C(COC(N)=O)[C@@]1(OC)C3NC3CN21` (stereo partly drawn), the T/C was found to be 156% with P388 [1] and 194% with P388 [3]. For the same compound, in the data set with P388 [5], the minimal effective dose worked out at 3.2 mg/kg. In the data set with P388 [6], this compound yielded an OD of 25.6 mg/kg.
For the compound `CO[C@@]12C(COC(N)=O)C3=C(C(=O)C(C)=C(NCCCCN=C(N)N)C3=O)N1CC1NC12` (stereo partly drawn), the Ratio in [4] was determined as 16. Also, the T/C with P388 [1] was found to be 156%; in the data set on P388 [3] it was 263%. Moreover, in the data set with P388 [5], the minimal effective dose was 1.6 mg/kg. The same compound yielded an OD in the data set on P388 [6] of 25.6 mg/kg.
For the compound `CO[C@@]12C(COC(N)=O)C3=C(C(=O)C(C)=C(NC(CO)C(=O)O)C3=O)N1CC1NC12` (stereo partly drawn), the T/C was 138% with P388 [1] and 263% in the data set with P388 [3]. For the same compound, in the data set on P388 [5], the minimal effective dose worked out at 6.4 mg/kg. In the data set on P388 [6], this compound returned an OD of 25.6 mg/kg.
In the case of `CO[C@@]12C(COC(N)=O)C3=C(C(=O)C(C)=C(NCCOCCO)C3=O)N1CC1NC12` (stereo partly drawn), the Ratio in [4] stood at 64. Further, the T/C in the data set with P388 [1] came out at 181%; in the data set with P388 [3], 213%. Further, the logP in [2] is -0.71. In the data set on P388 [5], the minimal effective dose amounted to 0.4 mg/kg. Besides, the OD with P388 [6] was 25.6 mg/kg.
Take `CO[C@@]12C(COC(N)=O)C3=C(C(=O)C(C)=C(NCC(O)CN)C3=O)N1CC1NC12` (stereo partly drawn): the T/C in the data set on P388 [1] is reported as 122%; in the data set with P388 [3], more than 344%. In addition, in the data set with P388 [5], the minimal effective dose is 12.8 mg/kg. In the data set on P388 [6], this compound returned an OD of 12.8 mg/kg.
